According to ChEMBL document CHEMBL1148202, “Lasonolides C-g, five new lasonolide compounds from the sponge Forcepia sp” (J Nat Prod, 2004):

Experiments:
Assay type in all cases: functional, cell-based
[1] = tested on: A549; assay: Cytotoxicity against human A549 cells
Summary of the method: (§1)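 Human tumour cell lines (A549 lung adenocarcinoma, PANC-1 pancreatic, NCI/ADR-RES […], formerly MCF-7/ADR) obtained from ATCC. In vitro proliferation inhibition run by a previously described protocol. Each sample assayed at least three times to derive the final IC50.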

[2] = tested on: PANC-1; assay: Cytotoxicity against human PANC1 cells; summary of the method: as §1
[3] = tested on: NCI/ADR-RES; assay: Cytotoxicity against human NCI/ADR-RES cells; summary of the method: as §1

| SMILES | IC50 [1] [nM] | IC50 [2] [nM] | IC50 [3] [nM] |
| --- | --- | --- | --- |
| C=C(CCC(C)C)COC(=O)[C@H](O)C/C=C\C[C@@H]1O[C@@H]2/C=C/C/C=C/C(C)=C\[C@H]3O[C@@H](C/C=C/C=C/C(=O)O[C@H](C2)[C@@]1(C)CO)C[C@H](O)[C@H]3C [LASONOLIDE A] | 8.6 | 89 | 490 |
| C=C(COC(=O)[C@H](O)C/C=C\C[C@@H]1O[C@@H]2/C=C/C/C=C/C(C)=C\[C@H]3O[C@@H](C/C=C/C=C/C(=O)O[C@H](C2)[C@@]1(C)CO)C[C@H](O)[C@H]3C)C(O)CC(C)C (stereo partly drawn) [LASONOLIDE C] | 130 | 380 | 1120 |
| CC1=C/[C@H]2O[C@@H](C/C=C/C=C/C(=O)O[C@@H]3C[C@@H](/C=C/C\C=C\1)O[C@@H](C/C=C\CCO)[C@]3(C)CO)C[C@H](O)[C@H]2C [LASONOLIDE D] | 4500 | 4890 | > 9000 |
| CCOC(=O)[C@H](O)C/C=C\C[C@@H]1O[C@@H]2/C=C/C/C=C/C(C)=C\[C@H]3O[C@@H](C/C=C/C=C/C(=O)O[C@H](C2)[C@@]1(C)CO)C[C@H](O)[C@H]3C [LASONOLIDE E] | 310 | 570 | > 8000 |
| C=C(COC(=O)[C@H](O)C/C=C\C[C@@H]1O[C@@H]2/C=C/C/C=C/C(C)=C\[C@H]3O[C@@H](C/C=C/C=C/C(=O)O[C@H](C2)[C@@]1(C)COC(=O)CCCCCCCCCCC)C[C@H](O)[C@H]3C)C(O)CC(C)C (stereo partly drawn) [LASONOLIDE G] | > 6000 | > 6000 | > 6000 |
| CC1=C/[C@H]2O[C@@H](C/C=C/C=C/C(=O)O[C@@H]3C[C@@H](/C=C/C\C=C\1)O[C@@H](C/C=C\C[C@@H](O)C(=O)O)[C@]3(C)CO)C[C@H](O)[C@H]2C [LASONOLIDES F] | > 9000 | 15600 | > 9000 |
